# Compound activity deposited in PubChem BioAssay by The Scripps Research Institute Molecular Screening Center.
# Compounds with a hit are over-represented: about 2.9% of the library has one in this group of screens.
# PAD4 FP inh: inhibitors of human PAD4. inhibition, % at 6.36 µM. recombinant PAD4, RCA probe fluorescence polarization. actives 0.41% (n = 330,000);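 active means percent inhibition above a cutoff equal to the mean of all tested compounds plus 3 SD, cut at about 15% in these data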
# mABHD4 FP: inhibits mouse alpha/beta hydrolase domain 4 | actives 0.54% (n = 370,000) | AID 720543 | inhibition, % at 8.92 µM | purified mABHD4, FP-Rh probe fluorescence polarization | Q8VD66;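 active means inhibition exceeding the mean over every tested compound plus 3 SD, cut at about 30% in these data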
#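 Assay system: wild-type mouse ABHD4 protein; compound: single nominal dose of 8.92 µM, 0.89% DMSO final; schedule: 45 min + 60 min at 25 °C; measured by: FP readout, ex 525 nm / em 598 nm; evaluation: % inhibition of FP-Rh probe binding versus controls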
# SIAE inh: human SIAE inhibition, primary screen. Q9HAT2. inhibition, % at 9.66 µM. SIAE FP-Rh probe binding, fluorescence polarization. actives 0.69% (n = 370,000);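 active means inhibition above a cutoff: mean of compounds within the control limits plus 3 SD of those, cut at about 17% in these data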
# PRMT1 FP inh: inhibitors of human PRMT1; Q99873; recombinant PRMT1, activity-based probe fluorescence polarization; inhibition, % at 2.79 µM; actives 1.3% (n = 370,000); AID 652257;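 active means inhibition above about 21% made by adding two undisclosed values, limit read from the data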
# TCR CD3 inh: blocks the human TCR-CD3 interaction | TAMRA-labeled TCR probe fluorescence, biochemical | inhibition, % at 9.4 µM | actives 0.37% (n = 360,000); in the data active means inhibition above about 19%;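 further: recombinant mutant TCR 2C K166C tagged with TAMRA read by polarization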
# HTRA1 inhibitor: blocks human HTRA1 serine peptidase; Q92743; recombinant HTRA1, FP-rhodamine activity-based probe, fluorescence polarization; inhibition, % at 5.96 µM; actives 0.5% (n = 340,000); AID 504803; in the data active means inhibition above about 36%
# Target sequence (Q92743 whole entry, looked up): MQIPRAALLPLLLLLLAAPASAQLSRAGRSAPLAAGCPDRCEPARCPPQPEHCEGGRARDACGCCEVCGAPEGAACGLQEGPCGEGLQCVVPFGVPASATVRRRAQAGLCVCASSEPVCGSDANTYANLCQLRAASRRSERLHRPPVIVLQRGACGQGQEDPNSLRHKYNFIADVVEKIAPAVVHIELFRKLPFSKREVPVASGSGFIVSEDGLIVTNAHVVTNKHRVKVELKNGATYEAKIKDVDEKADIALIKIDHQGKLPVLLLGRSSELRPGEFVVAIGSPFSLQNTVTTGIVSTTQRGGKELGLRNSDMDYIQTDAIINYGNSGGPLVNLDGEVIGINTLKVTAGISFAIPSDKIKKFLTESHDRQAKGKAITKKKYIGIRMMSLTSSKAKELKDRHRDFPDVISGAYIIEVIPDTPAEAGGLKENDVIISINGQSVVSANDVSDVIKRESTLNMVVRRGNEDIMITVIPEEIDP
# Hits are given with their value; n = inactive; x = no result given.
SMILES,PAD4 FP inh,mABHD4 FP,SIAE inh,PRMT1 FP inh,TCR CD3 inh,HTRA1 inhibitor
Cc1ccc(C)c(/C=N/n2cc(-c3ccccc3)[nH]c2=S)c1,n,n,n,24.2,n,n
O=C(NNc1nc2cc3c(cc2s1)OCO3)c1ccc(F)cc1,n,n,n,23,n,n
C#CCCCN([C@H](C(=O)OC)C(C)C)S(=O)(=O)c1ccccc1Br,x,n,n,n,x,x
Oc1ccc(O)c(Cc2nc3ccccc3s2)c1,n,n,n,49.4,n,n
Cc1ccc(Nc2ccc(C(=O)O)cc2N)cc1,n,n,n,23.6,n,x
O=C1NC(=S)/C(=C\c2ccc(-c3ccccc3Cl)o2)S1,n,n,n,67,n,n
CCCCn1c(NC(=O)c2ccc(F)cc2)c(C#N)c2nc3ccccc3nc21,70,x,x,x,x,x
COc1cccc(CN(C(=O)c2ccco2)C(C(=O)NC2CCCC2)c2cccnc2)c1 (stereo not given),n,n,135.3,n,n,n
CC(C)(C)c1ccc(-c2cn(C[C@H](Cc3ccccc3)n3c(=O)c4ccccc4n3Cc3ccco3)nn2)cc1,x,n,n,n,x,x
CCN1CCCCC(NC(=O)COCc2ccccc2)C1=O (stereo not given),x,n,n,n,x,x
COC(=O)C(Cc1c[nH]c2ccccc12)NC(C)=O (stereo not given),n,n,n,n,n,n
O=C(NCc1ccco1)c1ccccc1F,n,n,n,n,n,n
CCCOC(=O)C1C2C=CC3(CN(c4ccc(Cl)c(F)c4)C(=O)C13)O2 (stereo not given),n,n,48.6,n,n,n
Cc1cc(N2CCNC[C@@H]2C)ccc1N1CCN(Cc2ccccc2)[C@H](C)C1,x,n,n,n,n,x
Brc1ccc(-c2csc(N3CCC(c4nn[nH]n4)CC3)n2)cc1,x,n,n,n,x,x
CC1(C)CC(=O)C2=C(C1)OC1=C(C(=O)CC(C)(C)C1)C2c1ccc(O)cc1O,n,n,n,78,n,n
O=C(Cn1c(=O)n(Cc2ccco2)c(=O)c2c3c(sc21)CCCCC3)Nc1ccccc1,n,n,n,23.9,n,n
COc1cccc(CN(C(=O)Cc2c[nH]c3ccccc23)C(C(=O)NC2CCCCC2)c2ccc(C)o2)c1 (stereo not given),n,n,18.0,n,n,n
CCOc1ccc(Nc2ccnc3cc(Cl)ccc23)cc1,n,n,n,n,n,n
C=CCC12C=C(OC)C(=O)C(C1=O)C1c3ccccc3CC12 (stereo not given),x,n,n,n,x,x
Cc1c(C=O)c(Cl)n(C)c(=O)c1C#N,27,n,n,n,n,n
COc1cc(-c2nnc(SCC(=O)N3C(C)CCCC3C)o2)cc(OC)c1OC (stereo not given),x,n,n,n,x,x
NC(=O)c1ccc(SCC(=O)OCC(=O)N2CCN(C(=O)c3ccco3)CC2)c([N+](=O)[O-])c1,n,n,n,22.1,n,n
O=[N+]([O-])c1ccc(C(O)CN2CCN(c3ccccc3)CC2)cc1 (stereo not given),n,n,n,n,n,n
COc1ccc(CNC(=O)O[C@H]2CC[C@@]34CCCN3C(=O)CCC[C@H]4[C@H]2C)cc1,x,n,n,n,x,x
SMILES,PAD4 FP inh,mABHD4 FP,SIAE inh,PRMT1 FP inh,TCR CD3 inh,HTRA1 inhibitor
O=C1CSC2(N1)C1CC3CC(C1)CC2C3 (stereo not given),n,n,n,n,n,n
CCOC(=O)C1=C(c2ccccc2)N=c2s/c(=C\c3ccco3)c(=O)n2C1c1cccs1 (stereo not given),n,n,n,23.2,n,n
O=S(=O)([N-]c1nc2ccccc2nc1-[n+]1ccc(-c2ccncc2)cc1)c1ccccc1,n,n,n,22.0,n,n
Cc1ccc(C(=O)OCc2nc3ccsc3c(=O)[nH]2)o1,n,n,n,n,n,n
COc1ccc(/C(O)=C2/C(=O)C(=O)N(Cc3ccco3)C2c2cccs2)cc1 (stereo not given),n,n,n,24,n,n
Cc1ccccc1C(=O)OCC(=O)Nc1cccc(S(=O)(=O)N2CCCCC2)c1,x,n,n,n,n,n
